Calls of active or inactive are those of the source. No cut-off for these calls is given here.

Assay [1] concerns Escherichia coli. Description: Inhibition of Escherichia coli […] at 500 uM by pyruvate kinase/lactate dehydrogenase coupled assay.
In assay [2] the target is T1, Vancomycin/teicoplanin A-type resistance protein VanA (Enterococcus faecium) (UniProt P25051).
T1 sequence (whole entry): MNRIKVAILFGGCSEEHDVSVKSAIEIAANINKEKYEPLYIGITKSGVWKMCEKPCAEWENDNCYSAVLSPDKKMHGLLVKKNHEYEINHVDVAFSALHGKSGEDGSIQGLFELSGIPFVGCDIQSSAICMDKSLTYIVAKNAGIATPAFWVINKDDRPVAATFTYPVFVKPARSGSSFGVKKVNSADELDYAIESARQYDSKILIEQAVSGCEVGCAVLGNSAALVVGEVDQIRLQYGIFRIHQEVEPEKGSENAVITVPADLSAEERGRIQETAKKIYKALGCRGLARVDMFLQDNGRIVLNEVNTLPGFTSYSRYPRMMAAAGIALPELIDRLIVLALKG
Description: Inhibition of Enterococcus faecium VanA at 500 uM by pyruvate kinase/lactate dehydrogenase coupled assay. The method in brief: (§1)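 VanA measured by NADH depletion at 340 nm via PK/LDH coupling, 37 °C. Buffer 100 mM Hepes pH 7.5, 10 mM MgCl2, 10 mM KCl, 10% (v/v) DMSO ± compound; 2 mM PEP, 0.2 mM ATP, PK, LDH, NADH; substrates 8 mM D-Ala and 1.78 mM D-Lac; started by adding VanA.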

For assay [3], the target named is T2, Vancomycin/teicoplanin A-type resistance protein VanA (Enterococcus faecium, UniProt P25051).
T2 sequence (P25051 whole entry): T1 sequence (whole entry)
Kind of assay: Inhibition of Enterococcus faecium VanA by pyruvate kinase/lactate dehydrogenase coupled assay. Put shortly: as §1

The nature of assay [4]: Inhibition of Escherichia coli […] by pyruvate kinase/lactate dehydrogenase coupled assay.
Assay [5] relates to Escherichia coli. Description: Inhibition of Escherichia coli […] at 10 mM by pyruvate kinase/lactate dehydrogenase coupled assay.
For assay [6], the target named is T1, Vancomycin/teicoplanin A-type resistance protein VanA (Enterococcus faecium). Kind of assay: Inhibition of Enterococcus faecium VanA at 10 mM by pyruvate kinase/lactate dehydrogenase coupled assay. The method in brief:
as §1

In general, inhibition refers to the change of the read-out against control, counted positive when it falls. With `COc1ccc(S(=O)(=O)NCC(CN2CCOCC2)OP(=O)(O)Oc2ccccc2)cc1` (stereo unspecified), the inhibition result (in the assay on Escherichia coli [1]; in assay [2]) was “inactive” in each case.
Broadly, the IC50 is the concentration that gives 50% inhibition. Higher therefore signals weaker potency. Take `O=P(O)(O)OC(CNS(=O)(=O)c1ccc(F)cc1)CN1CCOCC1` (stereo unspecified): the results for the IC50 in assay [3] and in assay [4] were 290 µM and 136 µM, respectively. Further, the inhibition in the assay with Escherichia coli [1] was found to be 77%; in assay [2] it was 75%.
Consider `COc1ccc(S(=O)(=O)NCC(O)CN2CCOCC2)cc1` (stereo unspecified), for which the result (in the assay with Escherichia coli [5]; in assay [6]) was inactive.
For the molecule `O=S(=O)(NCC(O)CN1CCOCC1)c1ccc(F)cc1` (stereo unspecified), the result (in the assay on Escherichia coli [5]; in assay [6]) was inactive.
Turning to `COc1ccc(S(=O)(=O)NCC(CN2CCOCC2)OP(=O)(O)O)cc1` (stereo unspecified), the values for the half-inhibitory concentration (IC50) in assay [3] and in assay [4] were 224 µM and 110 µM, respectively. Besides, the inhibition (in the assay on Escherichia coli [1]; in assay [2]) was 83% throughout.
As for `O=P(O)(Oc1ccccc1)OC(CNS(=O)(=O)c1ccc(F)cc1)CN1CCOCC1` (stereo unspecified), the inhibition entry in the assay with Escherichia coli [1] is “inactive”. Also, the inhibition in assay [2] was 65%.

Values taken from ChEMBL document CHEMBL1153269, “Design and synthesis of new hydroxyethylamines as inhibitors of D-alanyl-D-lactate ligase (VanA) and D-alanyl-D-alanine ligase (DdlB)” (Bioorg Med Chem Lett, 2009).
